Measurements taken from ChEMBL document CHEMBL1275372, “Conformationally restricted homotryptamines. Part 7: 3-cis-(3-aminocyclopentyl)indoles as potent selective serotonin reuptake inhibitors” (J Med Chem, 2010).
One block for each compound: values may come before it. The source made the active and inactive calls. No cut-off for these calls is given here.

Assays:
[1] = molecular target: Sodium-dependent serotonin transporter (Homo sapiens, UniProt P31645); assay: Binding affinity to human SERT
[2] = Oral bioavailability in rat plasma at 3 mg/kg by microdialysis method; assay type: ADME, organism-based
How it was run: (§1)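 Rats dosed orally at 3 mg/kg as part of the frontal-cortex microdialysis experiments. Drug levels in brain and plasma sampled at 2 h after dosing. Oral bioavailability, Tmax and half-life are reported from the same oral 3 mg/kg dosing in rat.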

[3] = molecular target: 5-hydroxytryptamine receptor 2A (Homo sapiens, UniProt P28223); assay: Binding affinity to 5HT2A receptor
[4] = Half life in rat at 3 mg/kg, po by microdialysis method; assay type: ADME, organism-based; set-up: dose 3 mg/kg, route oral; details: in vivo; how it was run: as §1
[5] = molecular target: 5-hydroxytryptamine receptor 6 (Homo sapiens, UniProt P50406); assay: Binding affinity to 5HT6 receptor
[6] = molecular target: T1, 5-hydroxytryptamine receptor 1A (Homo sapiens, UniProt P08908); assay: Binding affinity to 5HT1A receptor
T1 sequence (P08908 whole entry): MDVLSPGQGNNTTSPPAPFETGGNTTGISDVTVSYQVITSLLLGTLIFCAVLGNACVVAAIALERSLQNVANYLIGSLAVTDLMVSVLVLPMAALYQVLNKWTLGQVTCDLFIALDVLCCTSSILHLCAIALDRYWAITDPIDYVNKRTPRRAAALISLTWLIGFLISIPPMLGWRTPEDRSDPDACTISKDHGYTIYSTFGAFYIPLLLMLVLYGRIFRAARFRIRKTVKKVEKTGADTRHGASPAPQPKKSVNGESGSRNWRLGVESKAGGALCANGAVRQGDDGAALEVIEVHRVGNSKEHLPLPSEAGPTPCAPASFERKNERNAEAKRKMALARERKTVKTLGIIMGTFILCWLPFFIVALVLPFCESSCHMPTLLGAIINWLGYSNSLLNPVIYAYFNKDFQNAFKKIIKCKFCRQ

Rattus norvegicus [7] = assay: Increase in extracellular serotonin levels in rat frontal cortex at 3 mg/kg, po by microdialysis method relative to untreated control; assay type: functional
How it was run: (§2)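 In vivo microdialysis in rat frontal cortex measuring extracellular serotonin. Oral doses were 1 and 3 mg/kg, with a reference SSRI at 5 mg/kg po; an iv arm used 1.0 mg/kg. Change is expressed as percent increase over vehicle-treated controls, with significance tested against vehicle.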

D(1A) dopamine receptor = D(1A) dopamine receptor (Homo sapiens, UniProt P21728); assay: Binding affinity to dopamine D1
D(2) dopamine receptor = D(2) dopamine receptor (Homo sapiens, UniProt P14416); assay: Binding affinity to dopamine D2
[8] = molecular target: 5-hydroxytryptamine receptor 4 (Homo sapiens, UniProt Q13639); assay: Binding affinity to 5HT4 receptor
[9] = Drug concentration in rat plasma at 3 mg/kg, po after 2 hrs by microdialysis method; assay type: ADME, organism-based; set-up: dose 3 mg/kg, route oral; how it was run: as §1
[10] = molecular target: Sodium-dependent dopamine transporter (Homo sapiens, UniProt Q01959); assay: Binding affinity to human DAT
[11] = molecular target: T2, 5-hydroxytryptamine receptor 2C (Homo sapiens, UniProt P28335); assay: Binding affinity to 5HT2C receptor
T2 sequence (P28335 whole entry): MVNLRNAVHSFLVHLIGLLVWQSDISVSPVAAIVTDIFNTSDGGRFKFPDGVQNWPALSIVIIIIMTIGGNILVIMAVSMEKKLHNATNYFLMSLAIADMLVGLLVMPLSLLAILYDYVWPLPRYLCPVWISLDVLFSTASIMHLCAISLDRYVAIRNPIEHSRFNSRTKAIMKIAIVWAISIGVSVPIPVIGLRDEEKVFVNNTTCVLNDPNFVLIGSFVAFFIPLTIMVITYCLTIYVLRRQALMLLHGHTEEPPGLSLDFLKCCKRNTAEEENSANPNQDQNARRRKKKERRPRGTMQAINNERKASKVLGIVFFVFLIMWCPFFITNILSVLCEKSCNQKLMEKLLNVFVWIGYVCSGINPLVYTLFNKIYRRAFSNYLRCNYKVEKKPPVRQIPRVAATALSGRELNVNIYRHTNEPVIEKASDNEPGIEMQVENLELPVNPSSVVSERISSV

[12] = molecular target: 5-hydroxytryptamine receptor 7 (Homo sapiens, UniProt P34969); assay: Binding affinity to 5HT7 receptor
[13] = molecular target: Sodium-dependent noradrenaline transporter (Homo sapiens, UniProt P23975); assay: Binding affinity to human NET
[14] = molecular target: 5-hydroxytryptamine receptor 5A (Homo sapiens, UniProt P47898); assay: Binding affinity to 5HT5A receptor
[15] = Tmax in rat at 3 mg/kg, po by microdialysis method; assay type: ADME, organism-based; set-up: dose 3 mg/kg, route oral; details: in vivo; how it was run: as §1
[16] = molecular target: 5-hydroxytryptamine receptor 1B (Homo sapiens, UniProt P28222); assay: Binding affinity to 5HT1B receptor
Rattus norvegicus [17] = assay: Increase in extracellular serotonin levels in rat frontal cortex at 5 mg/kg, po by microdialysis method relative to untreated control; assay type: functional, organism-based; set-up: dose 5 mg/kg; how it was run: as §2
Rattus norvegicus [18] = assay: Increase in extracellular serotonin levels in po dosed rat frontal cortex; assay type: functional, organism-based; how it was run: as §2
Brain = assay: Drug concentration in rat brain at 3 mg/kg, po after 2 hrs by microdialysis method; assay type: ADME, organism-based; set-up: dose 3 mg/kg, route oral; details: in vivo; how it was run: as §1
[19] = molecular target: 5-hydroxytryptamine receptor 2B (Homo sapiens, UniProt P41595); assay: Binding affinity to 5HT2B receptor
5-hydroxytryptamine receptor 2B, sequence (P41595 whole entry): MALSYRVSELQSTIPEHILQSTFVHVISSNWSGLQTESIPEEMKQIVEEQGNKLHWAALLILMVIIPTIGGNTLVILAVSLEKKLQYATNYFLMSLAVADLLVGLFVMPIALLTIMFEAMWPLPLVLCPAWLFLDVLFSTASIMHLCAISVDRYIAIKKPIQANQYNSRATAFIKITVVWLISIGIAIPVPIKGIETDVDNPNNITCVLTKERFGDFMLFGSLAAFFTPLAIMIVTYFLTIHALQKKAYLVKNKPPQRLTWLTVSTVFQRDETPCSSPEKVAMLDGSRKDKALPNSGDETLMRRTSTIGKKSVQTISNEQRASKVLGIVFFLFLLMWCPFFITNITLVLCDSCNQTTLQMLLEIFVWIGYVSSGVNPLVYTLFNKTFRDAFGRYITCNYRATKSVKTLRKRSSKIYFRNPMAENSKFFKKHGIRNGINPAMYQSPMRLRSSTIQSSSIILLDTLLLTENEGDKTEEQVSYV

Sodium-dependent serotonin transporter, sequence (P31645 whole entry): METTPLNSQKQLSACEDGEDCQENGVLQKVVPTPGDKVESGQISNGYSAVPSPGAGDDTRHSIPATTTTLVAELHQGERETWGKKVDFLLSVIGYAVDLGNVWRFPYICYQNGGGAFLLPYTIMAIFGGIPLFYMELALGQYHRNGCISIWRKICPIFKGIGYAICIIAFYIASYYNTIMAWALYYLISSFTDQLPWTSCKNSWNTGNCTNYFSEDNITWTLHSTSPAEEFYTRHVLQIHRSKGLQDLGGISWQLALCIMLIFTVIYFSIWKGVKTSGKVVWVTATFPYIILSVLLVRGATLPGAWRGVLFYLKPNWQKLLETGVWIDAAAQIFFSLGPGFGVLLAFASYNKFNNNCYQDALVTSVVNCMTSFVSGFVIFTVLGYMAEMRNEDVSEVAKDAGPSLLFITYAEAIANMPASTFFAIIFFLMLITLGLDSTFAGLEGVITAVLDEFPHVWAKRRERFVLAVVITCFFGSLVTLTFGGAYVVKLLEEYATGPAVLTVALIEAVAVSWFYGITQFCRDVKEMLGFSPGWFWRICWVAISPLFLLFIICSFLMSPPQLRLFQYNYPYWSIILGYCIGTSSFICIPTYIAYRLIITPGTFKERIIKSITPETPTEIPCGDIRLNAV
Sodium-dependent noradrenaline transporter, sequence (P23975 whole entry): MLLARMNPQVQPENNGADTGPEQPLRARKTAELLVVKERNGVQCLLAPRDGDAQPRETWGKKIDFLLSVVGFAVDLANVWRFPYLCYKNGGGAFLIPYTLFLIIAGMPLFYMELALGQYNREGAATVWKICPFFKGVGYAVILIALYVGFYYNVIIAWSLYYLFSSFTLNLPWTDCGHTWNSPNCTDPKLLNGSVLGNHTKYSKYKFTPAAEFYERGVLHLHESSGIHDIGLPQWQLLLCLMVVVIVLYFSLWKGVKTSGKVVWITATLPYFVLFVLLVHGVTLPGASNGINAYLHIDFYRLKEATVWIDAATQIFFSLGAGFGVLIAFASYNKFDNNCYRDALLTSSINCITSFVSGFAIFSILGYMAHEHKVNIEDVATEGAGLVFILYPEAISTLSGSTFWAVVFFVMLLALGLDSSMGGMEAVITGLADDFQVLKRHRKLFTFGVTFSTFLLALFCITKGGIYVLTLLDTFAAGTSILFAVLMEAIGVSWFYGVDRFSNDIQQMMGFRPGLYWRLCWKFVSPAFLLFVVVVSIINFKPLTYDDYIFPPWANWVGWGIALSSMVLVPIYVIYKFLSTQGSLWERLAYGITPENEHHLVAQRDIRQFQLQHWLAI
5-hydroxytryptamine receptor 1B, sequence (P28222 whole entry): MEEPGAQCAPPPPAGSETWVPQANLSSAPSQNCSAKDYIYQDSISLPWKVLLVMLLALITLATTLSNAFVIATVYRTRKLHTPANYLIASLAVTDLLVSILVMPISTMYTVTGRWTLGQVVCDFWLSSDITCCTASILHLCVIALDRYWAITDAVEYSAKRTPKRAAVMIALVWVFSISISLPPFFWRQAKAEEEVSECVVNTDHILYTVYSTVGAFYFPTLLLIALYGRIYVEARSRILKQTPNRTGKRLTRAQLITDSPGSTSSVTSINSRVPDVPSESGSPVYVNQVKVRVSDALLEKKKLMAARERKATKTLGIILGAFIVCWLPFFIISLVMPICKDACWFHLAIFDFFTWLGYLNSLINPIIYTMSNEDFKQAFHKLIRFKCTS
D(2) dopamine receptor, sequence (P14416 whole entry): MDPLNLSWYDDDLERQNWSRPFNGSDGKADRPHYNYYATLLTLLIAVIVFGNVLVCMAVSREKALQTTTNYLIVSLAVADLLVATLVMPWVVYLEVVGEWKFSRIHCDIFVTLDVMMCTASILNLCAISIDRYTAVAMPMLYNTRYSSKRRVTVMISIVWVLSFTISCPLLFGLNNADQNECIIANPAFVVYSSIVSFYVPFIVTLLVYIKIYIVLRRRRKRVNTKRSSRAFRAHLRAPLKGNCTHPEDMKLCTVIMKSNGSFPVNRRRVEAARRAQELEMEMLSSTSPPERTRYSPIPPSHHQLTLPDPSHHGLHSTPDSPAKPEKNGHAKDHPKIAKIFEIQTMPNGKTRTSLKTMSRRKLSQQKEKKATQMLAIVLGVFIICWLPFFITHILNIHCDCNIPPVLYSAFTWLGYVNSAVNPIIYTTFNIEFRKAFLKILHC
5-hydroxytryptamine receptor 7, sequence (P34969 whole entry): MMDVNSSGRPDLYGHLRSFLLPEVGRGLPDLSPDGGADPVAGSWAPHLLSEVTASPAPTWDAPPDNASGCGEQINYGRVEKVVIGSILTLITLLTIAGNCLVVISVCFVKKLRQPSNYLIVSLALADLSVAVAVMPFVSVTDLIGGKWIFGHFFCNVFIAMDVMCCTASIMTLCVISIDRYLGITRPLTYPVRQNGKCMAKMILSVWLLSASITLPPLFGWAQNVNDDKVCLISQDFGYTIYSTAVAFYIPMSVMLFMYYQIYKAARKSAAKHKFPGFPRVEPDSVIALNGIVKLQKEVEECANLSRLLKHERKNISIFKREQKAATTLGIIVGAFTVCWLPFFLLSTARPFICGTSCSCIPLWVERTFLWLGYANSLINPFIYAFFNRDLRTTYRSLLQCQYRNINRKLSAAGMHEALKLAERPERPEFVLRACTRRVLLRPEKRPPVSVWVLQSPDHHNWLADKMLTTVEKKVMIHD
Sodium-dependent dopamine transporter, sequence (Q01959 whole entry): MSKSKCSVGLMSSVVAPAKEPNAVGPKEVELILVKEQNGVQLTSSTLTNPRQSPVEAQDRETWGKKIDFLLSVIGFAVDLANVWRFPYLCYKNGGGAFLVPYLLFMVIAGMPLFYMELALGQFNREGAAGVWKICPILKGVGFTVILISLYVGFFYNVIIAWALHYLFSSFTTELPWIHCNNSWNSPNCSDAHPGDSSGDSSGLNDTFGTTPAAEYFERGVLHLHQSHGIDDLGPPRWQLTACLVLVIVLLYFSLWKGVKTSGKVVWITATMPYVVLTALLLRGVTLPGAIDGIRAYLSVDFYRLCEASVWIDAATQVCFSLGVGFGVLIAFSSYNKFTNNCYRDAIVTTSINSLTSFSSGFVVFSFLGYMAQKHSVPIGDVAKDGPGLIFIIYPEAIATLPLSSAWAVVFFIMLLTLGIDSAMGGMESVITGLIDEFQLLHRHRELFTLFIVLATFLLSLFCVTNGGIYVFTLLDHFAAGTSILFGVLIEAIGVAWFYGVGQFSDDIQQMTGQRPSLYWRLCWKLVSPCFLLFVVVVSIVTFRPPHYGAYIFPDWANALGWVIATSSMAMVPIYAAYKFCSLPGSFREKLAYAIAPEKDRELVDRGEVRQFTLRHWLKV
5-hydroxytryptamine receptor 4, sequence (Q13639 whole entry): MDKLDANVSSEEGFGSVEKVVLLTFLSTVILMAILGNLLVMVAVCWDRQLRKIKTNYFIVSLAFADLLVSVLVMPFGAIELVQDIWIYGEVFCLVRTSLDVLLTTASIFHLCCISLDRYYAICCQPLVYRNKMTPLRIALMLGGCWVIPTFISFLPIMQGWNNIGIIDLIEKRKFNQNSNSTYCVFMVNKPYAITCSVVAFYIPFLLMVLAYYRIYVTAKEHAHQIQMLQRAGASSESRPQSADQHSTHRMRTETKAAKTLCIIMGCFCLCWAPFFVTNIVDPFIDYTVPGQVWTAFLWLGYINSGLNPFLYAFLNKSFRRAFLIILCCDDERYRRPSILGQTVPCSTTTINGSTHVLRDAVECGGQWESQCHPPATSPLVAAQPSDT
5-hydroxytryptamine receptor 2A, sequence (P28223 whole entry): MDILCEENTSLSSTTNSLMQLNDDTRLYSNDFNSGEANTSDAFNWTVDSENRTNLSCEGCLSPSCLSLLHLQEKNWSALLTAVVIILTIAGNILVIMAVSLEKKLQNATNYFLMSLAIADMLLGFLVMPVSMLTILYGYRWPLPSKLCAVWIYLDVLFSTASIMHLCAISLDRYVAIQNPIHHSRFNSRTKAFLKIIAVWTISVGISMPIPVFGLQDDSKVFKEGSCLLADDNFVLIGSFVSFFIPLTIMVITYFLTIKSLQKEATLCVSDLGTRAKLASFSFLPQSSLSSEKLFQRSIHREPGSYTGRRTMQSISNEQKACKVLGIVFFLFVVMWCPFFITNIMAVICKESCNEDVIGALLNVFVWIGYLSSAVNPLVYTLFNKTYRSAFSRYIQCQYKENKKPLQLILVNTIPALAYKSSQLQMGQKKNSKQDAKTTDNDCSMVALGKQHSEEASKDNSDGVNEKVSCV
5-hydroxytryptamine receptor 6, sequence (P50406 whole entry): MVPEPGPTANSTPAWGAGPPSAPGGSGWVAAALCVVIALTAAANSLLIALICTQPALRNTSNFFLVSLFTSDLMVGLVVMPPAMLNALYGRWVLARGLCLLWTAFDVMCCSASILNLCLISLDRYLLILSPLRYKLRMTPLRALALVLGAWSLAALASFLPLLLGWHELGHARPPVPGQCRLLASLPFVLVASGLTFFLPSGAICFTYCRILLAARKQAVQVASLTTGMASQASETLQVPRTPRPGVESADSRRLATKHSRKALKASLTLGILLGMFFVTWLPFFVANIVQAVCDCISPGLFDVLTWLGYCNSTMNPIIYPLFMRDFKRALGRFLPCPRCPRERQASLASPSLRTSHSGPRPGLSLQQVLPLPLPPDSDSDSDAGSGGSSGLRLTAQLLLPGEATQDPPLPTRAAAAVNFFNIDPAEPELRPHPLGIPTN

Structure (SMILES): CN(C)C1CCC(c2c[nH]c3c(Br)cccc23)C1 (stereo not drawn)
IC50 [1]: 1.6 nM

Structure (SMILES): CCN(C)C1CCC(c2c[nH]c3ccc(C#N)cc23)C1 (stereo not drawn)
IC50 [1]: 1.6 nM

Structure (SMILES): CN(C)C1CCC(c2c[nH]c3cc(F)ccc23)C1 (stereo not drawn)
IC50 [1]: 5.1 nM

IC50 [1]: 5.3 nM
Structure (SMILES): CN(Cc1ccccc1)C1CCC(c2c[nH]c3ccc(C#N)cc23)C1 (stereo not drawn)

Structure (SMILES): CN(C)[C@@H]1CC[C@@H](c2c[nH]c3ccc(C#N)cc23)C1
IC50 [1]: 1.3 nM

Structure (SMILES): CN(C)C1CCC(c2c[nH]c3cccc(F)c23)C1 (stereo not drawn)
IC50 [1]: 31 nM

Structure (SMILES): CNC1CCC(c2c[nH]c3ccc(C#N)cc23)C1 (stereo not drawn)
IC50 [1]: 8.5 nM

Structure (SMILES): CN(C)C1CCC(c2c[nH]c3ccc(Br)cc23)C1 (stereo not drawn)
IC50 [1]: 4.3 nM

Structure (SMILES): CCCNC1CCC(c2c[nH]c3ccc(C#N)cc23)C1 (stereo not drawn)
IC50 [1]: 30 nM

Structure (SMILES): CN(C)C1CCC(c2c[nH]c3cc(Cl)ccc23)C1 (stereo not drawn)
IC50 [1]: 6.5 nM

IC50 [1]: 6.8 nM
Structure (SMILES): N#Cc1ccc2[nH]cc(C3CCC(N4Cc5ccccc5C4)C3)c2c1 (stereo not drawn)

Structure (SMILES): CN(C)C1CCC(c2c[nH]c3ccc(Cl)cc23)C1 (stereo not drawn)
IC50 [1]: 3 nM

Structure (SMILES): Fc1ccc2[nH]cc(C3CCC(N4CCCC4)C3)c2c1 (stereo not drawn)
IC50 [1]: 2.9 nM

Structure (SMILES): CN(C)C1CCC(c2c[nH]c3c(F)cccc23)C1 (stereo not drawn)
IC50 [1]: 3.3 nM

Structure (SMILES): CN(C)C1CCC(c2c[nH]c3ccc(F)cc23)C1 (stereo not drawn)
IC50 [1]: 1.7 nM

IC50 [1]: 6.2 nM
Structure (SMILES): CN(CCc1ccccc1)C1CCC(c2c[nH]c3ccc(C#N)cc23)C1 (stereo not drawn)

Structure (SMILES): CN(C)C1CCC(c2c[nH]c3ccc(C#N)cc23)C1 (stereo not drawn)
IC50 [1]: 0.48 nM

Structure (SMILES): CN(C)[C@H]1CC[C@@H](c2c[nH]c3ccc(C#N)cc23)C1
IC50 [1]: 0.38 nM

IC50 [1]: 6.5 nM
Structure (SMILES): N#Cc1ccc2[nH]cc(C3CCC(N4CCc5ccccc5C4)C3)c2c1 (stereo not drawn)

Structure (SMILES): CN(C)C1CCC(c2c[nH]c3cccc(Br)c23)C1 (stereo not drawn)
IC50 [1]: 5.3 nM

Structure (SMILES): CN(C)C1CCC(c2c[nH]c3cc(Br)ccc23)C1 (stereo not drawn)
IC50 [1]: 9.6 nM

Structure (SMILES): CCNC1CCC(c2c[nH]c3ccc(C#N)cc23)C1 (stereo not drawn)
IC50 [1]: 6.6 nM

Structure (SMILES): N#Cc1ccc2[nH]cc(C3CCC(N4CCCCC4)C3)c2c1 (stereo not drawn)
IC50 [1]: 65 nM

Structure (SMILES): CN(C)C1CCC(c2c[nH]c3c(Cl)cccc23)C1 (stereo not drawn)
IC50 [1]: 1.4 nM

Structure (SMILES): CN(C)[C@H]1CC[C@H](c2c[nH]c3ccc(F)cc23)C1
IC50 [1]: 5.9 nM

Structure (SMILES): CN(C)[C@@H]1CC[C@H](c2c[nH]c3ccc(C#N)cc23)C1
bioavailability [2]: 51%
IC50 [3]: 840 nM
half-life [4]: 33 min
IC50 [5]: 37 nM
IC50 [6]: 1300 nM
Activity (Rattus norvegicus [7]): 150%
IC50 (D(1A) dopamine receptor): 7200 nM
IC50 (D(2) dopamine receptor): > 30000 nM
IC50 [8]: > 30000 nM
concentration at 2 h [9]: 820 nM
IC50 [10]: 1300 nM
IC50 [11]: > 10000 nM
IC50 [12]: > 1000 nM
IC50 [13]: 6900 nM
IC50 [14]: > 1000 nM
Tmax [15]: 60 min
IC50 [16]: 340 nM
Activity (Rattus norvegicus [17]): Active
Activity (Rattus norvegicus [18]): Dose-dependent effect
IC50 [1]: 0.22 nM
Drug uptake (Brain): 1000 nM
IC50 [19]: > 10000 nM

Structure (SMILES): CN(C)[C@@H]1CC[C@H](c2c[nH]c3ccc(F)cc23)C1 (single isomer, unassigned)
IC50 [1]: 2.4 nM

Structure (SMILES): N#Cc1ccc2[nH]cc(C3CCC(N)C3)c2c1 (stereo not drawn)
IC50 [1]: 32 nM

Structure (SMILES): CN(C)[C@H]1CC[C@H](c2c[nH]c3ccc(C#N)cc23)C1
IC50 [1]: 0.97 nM

Structure (SMILES): CN(C)[C@@H]1CC[C@@H](c2c[nH]c3ccc(F)cc23)C1
IC50 [1]: 2.8 nM

Structure (SMILES): N#Cc1ccc2[nH]cc(C3CCC(N4CCOCC4)C3)c2c1 (stereo not drawn)
IC50 [1]: 110 nM

Structure (SMILES): N#Cc1ccc2[nH]cc(C3CCC(N4CCCC4)C3)c2c1 (stereo not drawn)
IC50 [1]: 3 nM

Structure (SMILES): CCN(C)C1CCC(c2c[nH]c3ccc(F)cc23)C1 (stereo not drawn)
IC50 [1]: 3.7 nM

IC50 [1]: 15 nM
Structure (SMILES): N#Cc1ccc2[nH]cc(C3CCC(NCc4ccccc4)C3)c2c1 (stereo not drawn)

Structure (SMILES): CCN(CC)C1CCC(c2c[nH]c3ccc(F)cc23)C1 (stereo not drawn)
IC50 [1]: 7.3 nM

Structure (SMILES): CCN(CC)C1CCC(c2c[nH]c3ccc(C#N)cc23)C1 (stereo not drawn)
IC50 [1]: 6.2 nM

IC50 [1]: 10 nM
Structure (SMILES): N#Cc1ccc2[nH]cc(C3CCC(NCCc4ccccc4)C3)c2c1 (stereo not drawn)
